Results: the array DNA melting data of Ke et al. (doi:10.1101/2024.01.08.574731)

What was measured:
[1] = melting temperature; fluorescence melt of hairpins on a sequencing array, two-state fit, raised by 9.35 °C to match UV melts; conditions: sodium 0.088 M
How it was run: (§1)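 To match UV melts, fitted temperatures were raised by 9.35 °C. These fits were bootstrapped two-state models that gave melting temperature and folding enthalpy, combined by inverse variance over four replicates. The input was normalised Cy3 fluorescence of library hairpins with annealed Cy3 and quencher oligos on a sequenced MiSeq flow cell, imaged in 50 mM Na-HEPES pH 8.0, 25 mM NaCl in 2.5 °C steps up to 60 °C.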

[2] = folding enthalpy; higher = less favourable; fluorescence melt of hairpins on a sequencing array, two-state fit; conditions: sodium 0.088 M
How it was run: as §1

Row | Sequence | Tm [1] [°C] | folding enthalpy [2] [kcal/mol]
1 | GGGTAGGGAAACCTGCCC (((.(((....))).))) | 55.7 | -45
2 | GCTGTGCGAAAGCTAAGC (((..((....))..))) | 53.1 | -21.4
3 | GGTTGACGAAAGTCTACC (((.(((....))).))) | 53.8 | -33.1
4 | GGATGTGGAAACACGTTC (.(.(((....))).).) | 35.8 | -21.3
5 | AGCCAGAAATGGCT (((((....))))) | 54.4 | -19.1
6 | GATCAGATAACTGATC ((((((....)))))) | 46.8 | -34.5
7 | GATCAATGTTTGATC ((((((...)))))) | 43.8 | -30.8
8 | GTCCACCGAAAGGTAGAC (((.(((....))).))) | 47.4 | -26.4
9 | GATCTCACTGGAGATC ((((((....)))))) | 51.3 | -40
10 | GTTAGTGGAAACATTAAC ((((.((....)).)))) | 32.5 | -19.2
11 | GCCGGGCGAAAGCCATGC ((..(((....)))..)) | 42.4 | -14.4
12 | CGTCTCGGAAACGAACG (((.(((....)))))) | 36.1 | -23.4
13 | GGCTTGCCGAAAGGCGCC (((..(((....)))))) | 55.8 | -14
14 | GATCATGGGCATGATC ((((((....)))))) | 49.6 | -38
15 | GCGAAAGGTCGC ((((....)))) | 41.4 | -14.1
16 | GCCAAGCGAAAGCTTAGC ((.((((....)))).)) | 48.9 | -17.6
17 | GCTTGACGAAAGTCTAGC (((.(((....))).))) | 55.2 | -35.2
18 | GGCTTCGAAAGAACAGCC ((((((....)))..))) | 43.1 | -29.7
19 | GGGTGGACGAAAGTCCCC (((..(((....)))))) | 49.7 | -12.4
20 | GGGAGGGCGAAAGCCCCC (((..(((....)))))) | 55.3 | -10.6
21 | GTCCTTCGAAAGAAGAC (((.(((....)))))) | 36.7 | -18.3
22 | GTTTTAACGAAAGTTAAC (((..(((....)))))) | 27 | -14.7
23 | GGACGCGGAAACACGCCC ((.((.(....).)).)) | 34.3 | -18.9
24 | GATCGCGCCGGCGATC ((((((....)))))) | 68.2 | -25.3

Row | Sequence | Tm [1] [°C] | folding enthalpy [2] [kcal/mol]
25 | GGAGTTGCGAAAGCATCC (((..(((....)))))) | 32.5 | -12.7
26 | GCTAGACGAAAGTCCAGC (((.(((....))).))) | 47.6 | -24.9
27 | GCAATAACGAAAGTTTGC (((..(((....)))))) | 41.3 | -26
28 | GCCTGTGGAAACACAAGC ((.((((....)))).)) | 38.6 | -22.5
29 | GACCCTGGAAACAAGGTC ((((.((....)).)))) | 35.3 | -27.1
30 | GGTGGCGAAAGCCACACC ((((((....)))..))) | 60 | -6.43
31 | GTCGTTACGAAAGTAGAC (((..(((....)))))) | 44.8 | -29.1
32 | GTTACCGAAAGGTTGAAC ((((((....)))..))) | 29.2 | -12.8
33 | GGATCGAAAGATCC (((((....))))) | 65.3 | -29.6
34 | GCCCCCGAAAGGGACGGC ((((((....)))..))) | 50.9 | -21
35 | GCGAACACTCGC ((((....)))) | 45 | -23.5
36 | GCGCTACGAAAGTACCGC (((.(((....))).))) | 48.5 | -36.1
37 | GCGAAGTGTCGC ((((....)))) | 49.6 | -13.9
38 | GATCAATAGGTTGATC ((((((....)))))) | 45.1 | -34.3
39 | GATCTAAGGCTAGATC ((((((....)))))) | 38.8 | -25.3
40 | GATCCAGATTTGGATC ((((((....)))))) | 50.4 | -30
41 | GGGGCCGGAAACGGCCTC (.(((((....))))).) | 69.2 | -10.4
42 | GATCTTGTCGAAGATC ((((((....)))))) | 46.4 | -27.4
43 | CTTCAGAAATGAAG (((((....))))) | 36 | -11.5
44 | GATCCAATTCTGGATC ((((((....)))))) | 49.5 | -39.7
45 | GCATCGCGAAAGCACTGC (((..((....))..))) | 38.5 | -14.7
46 | GTGTCGGGAAACCGACGC (.(((((....))))).) | 60.5 | -19.8
47 | GATCTCGATGGAGATC ((((((....)))))) | 52.9 | -33.4
